Experimental findings from ChEMBL document CHEMBL1143520, “Bicyclic amidine inhibitors of nitric oxide synthase: discovery of perhydro-iminopyrindine and perhydro-iminoquinoline as potent, orally active inhibitors of inducible nitric oxide synthase” (Bioorg Med Chem Lett, 2005) are described below.

In test [1] the target is Nitric oxide synthase (inducible and endothelial) (Homo sapiens) (UniProt P35228+P29474). In words: Selectivity measured as the ratio of eNOS IC50/iNOS IC50. It counts as protein assay.
A further test deals with T1, Nitric oxide synthase 3 (Homo sapiens, UniProt P29474).
T1 sequence (P29474 whole entry): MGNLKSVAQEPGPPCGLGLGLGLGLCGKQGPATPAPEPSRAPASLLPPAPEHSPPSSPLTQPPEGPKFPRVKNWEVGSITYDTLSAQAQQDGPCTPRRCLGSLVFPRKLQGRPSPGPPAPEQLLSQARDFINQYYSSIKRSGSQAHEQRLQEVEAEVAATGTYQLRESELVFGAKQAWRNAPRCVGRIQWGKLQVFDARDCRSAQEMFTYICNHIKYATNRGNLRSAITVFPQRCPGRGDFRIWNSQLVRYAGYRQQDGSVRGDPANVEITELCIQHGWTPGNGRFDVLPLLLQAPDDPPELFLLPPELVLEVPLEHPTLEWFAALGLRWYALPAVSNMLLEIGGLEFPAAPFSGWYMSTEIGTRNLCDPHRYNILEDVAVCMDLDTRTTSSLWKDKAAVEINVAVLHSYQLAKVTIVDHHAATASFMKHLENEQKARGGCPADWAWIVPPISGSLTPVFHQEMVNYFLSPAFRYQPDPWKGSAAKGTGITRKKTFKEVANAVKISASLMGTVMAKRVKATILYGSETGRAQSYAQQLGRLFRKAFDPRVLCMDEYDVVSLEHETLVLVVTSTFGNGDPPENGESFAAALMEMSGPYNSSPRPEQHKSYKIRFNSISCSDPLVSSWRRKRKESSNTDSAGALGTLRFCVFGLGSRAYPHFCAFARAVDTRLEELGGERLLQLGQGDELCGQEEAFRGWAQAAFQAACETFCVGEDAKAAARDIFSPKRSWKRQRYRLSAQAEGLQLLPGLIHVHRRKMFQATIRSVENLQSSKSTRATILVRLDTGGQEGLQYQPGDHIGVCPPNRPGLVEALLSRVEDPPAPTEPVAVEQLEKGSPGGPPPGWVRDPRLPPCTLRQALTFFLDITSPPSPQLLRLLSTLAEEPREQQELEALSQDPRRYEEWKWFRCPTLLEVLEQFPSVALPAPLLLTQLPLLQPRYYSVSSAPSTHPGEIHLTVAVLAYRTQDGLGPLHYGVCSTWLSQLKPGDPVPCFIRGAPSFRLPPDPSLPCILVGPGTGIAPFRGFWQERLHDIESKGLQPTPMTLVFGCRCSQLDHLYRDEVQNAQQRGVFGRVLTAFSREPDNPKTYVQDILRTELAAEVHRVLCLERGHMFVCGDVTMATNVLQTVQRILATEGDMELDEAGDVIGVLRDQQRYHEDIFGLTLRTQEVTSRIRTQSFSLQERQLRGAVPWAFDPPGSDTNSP
In words: Inhibitory activity against human Endothelial nitric oxide synthase (eNOS).

In test [2] the target is Nitric oxide synthase, inducible (Homo sapiens, UniProt P35228). Kind of test: Inhibitory activity against human Inducible nitric oxide synthase (iNOS).
Sequence of Nitric oxide synthase, inducible (P35228 whole entry): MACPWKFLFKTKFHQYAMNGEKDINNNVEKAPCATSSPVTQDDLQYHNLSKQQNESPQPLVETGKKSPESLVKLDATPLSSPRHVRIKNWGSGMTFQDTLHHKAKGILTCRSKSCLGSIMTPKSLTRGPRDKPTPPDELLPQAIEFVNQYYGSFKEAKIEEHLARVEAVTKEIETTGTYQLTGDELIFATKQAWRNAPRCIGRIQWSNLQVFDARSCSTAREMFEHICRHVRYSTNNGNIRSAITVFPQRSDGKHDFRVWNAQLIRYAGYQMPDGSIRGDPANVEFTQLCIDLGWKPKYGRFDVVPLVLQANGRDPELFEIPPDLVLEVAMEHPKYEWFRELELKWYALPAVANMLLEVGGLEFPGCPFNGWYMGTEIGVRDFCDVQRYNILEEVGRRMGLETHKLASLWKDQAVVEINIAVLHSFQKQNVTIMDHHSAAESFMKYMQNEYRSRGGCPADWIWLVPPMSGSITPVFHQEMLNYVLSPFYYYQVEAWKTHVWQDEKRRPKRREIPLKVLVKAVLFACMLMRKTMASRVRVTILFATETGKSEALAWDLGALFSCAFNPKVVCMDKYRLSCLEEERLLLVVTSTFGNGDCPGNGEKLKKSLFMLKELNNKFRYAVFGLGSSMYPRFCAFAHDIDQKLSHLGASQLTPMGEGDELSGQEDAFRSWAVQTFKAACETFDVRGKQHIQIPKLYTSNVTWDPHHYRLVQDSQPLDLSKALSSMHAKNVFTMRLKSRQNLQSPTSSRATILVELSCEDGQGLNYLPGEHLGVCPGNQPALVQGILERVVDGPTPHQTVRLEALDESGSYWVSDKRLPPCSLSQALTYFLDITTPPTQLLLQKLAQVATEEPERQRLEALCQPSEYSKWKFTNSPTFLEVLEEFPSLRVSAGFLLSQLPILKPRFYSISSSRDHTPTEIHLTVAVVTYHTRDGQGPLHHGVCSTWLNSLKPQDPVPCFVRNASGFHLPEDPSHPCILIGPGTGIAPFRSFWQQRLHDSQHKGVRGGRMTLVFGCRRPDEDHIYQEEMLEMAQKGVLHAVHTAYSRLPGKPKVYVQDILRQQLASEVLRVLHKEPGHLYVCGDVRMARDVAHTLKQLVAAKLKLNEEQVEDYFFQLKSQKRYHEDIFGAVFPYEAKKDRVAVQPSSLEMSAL
Another test addresses Nitric oxide synthase 1 (Homo sapiens, UniProt P29475). Kind of test: Inhibitory activity against human Neuronal nitric oxide synthase (nNOS).
Test [3] relates to Rattus norvegicus. In words: Percentage inhibition of plasma nitrite/nitrate after peroral administration of 10 mg/kg of compound to rats 1 hr prior to LPS treating. It counts as functional. The note with it: route oral. Summed up:
(§1)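 Rats given 10 mg/kg po at set times before LPS challenge. Plasma nitrate/nitrite measured 5 h after LPS: nitrate reduced to nitrite by nitrate reductase, then fluorometric nitrite read-out. Reported as % inhibition of plasma NOx.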

Test [4] has as its system Rattus norvegicus. In words: Percentage inhibition of plasma nitrite/nitrate after peroral administration of 10 mg/kg of compound to rats 4 hr prior to LPS treating. It counts as functional. The note with it: route oral. Summed up:
as §1

In test [5] the test system is Rattus norvegicus. In words: Percentage inhibition of plasma nitrite/nitrate after peroral administration of 10 mg/kg of compound to rats 16 hr prior to LPS treating. It counts as functional. To be noted: route oral. The gist of the method: as §1
In test [6] the test system is Rattus norvegicus. Kind of test: Effective dose causing 50% reduction in plasma nitrite relative to control animals after intravenous administration in LPS treated rats. It counts as functional. The gist of the method: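 Rat endotoxin model: LPS challenge, then iv dosing 2 h after LPS. Plasma collected 5 h after LPS. Nitrate converted to nitrite with nitrate reductase, then total nitrite/nitrate measured fluorometrically.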

For test [7], the system named is Rattus norvegicus. In words: Percentage inhibition of plasma nitrite/nitrate after peroral administration of 10 mg/kg of compound to rats 2 hr prior to LPS treating. It counts as functional. To be noted: route oral. The gist of the method:
as §1

Where only a bound is given, the exact number is not on record here.

Sequence of Nitric oxide synthase 1 (P29475 whole entry): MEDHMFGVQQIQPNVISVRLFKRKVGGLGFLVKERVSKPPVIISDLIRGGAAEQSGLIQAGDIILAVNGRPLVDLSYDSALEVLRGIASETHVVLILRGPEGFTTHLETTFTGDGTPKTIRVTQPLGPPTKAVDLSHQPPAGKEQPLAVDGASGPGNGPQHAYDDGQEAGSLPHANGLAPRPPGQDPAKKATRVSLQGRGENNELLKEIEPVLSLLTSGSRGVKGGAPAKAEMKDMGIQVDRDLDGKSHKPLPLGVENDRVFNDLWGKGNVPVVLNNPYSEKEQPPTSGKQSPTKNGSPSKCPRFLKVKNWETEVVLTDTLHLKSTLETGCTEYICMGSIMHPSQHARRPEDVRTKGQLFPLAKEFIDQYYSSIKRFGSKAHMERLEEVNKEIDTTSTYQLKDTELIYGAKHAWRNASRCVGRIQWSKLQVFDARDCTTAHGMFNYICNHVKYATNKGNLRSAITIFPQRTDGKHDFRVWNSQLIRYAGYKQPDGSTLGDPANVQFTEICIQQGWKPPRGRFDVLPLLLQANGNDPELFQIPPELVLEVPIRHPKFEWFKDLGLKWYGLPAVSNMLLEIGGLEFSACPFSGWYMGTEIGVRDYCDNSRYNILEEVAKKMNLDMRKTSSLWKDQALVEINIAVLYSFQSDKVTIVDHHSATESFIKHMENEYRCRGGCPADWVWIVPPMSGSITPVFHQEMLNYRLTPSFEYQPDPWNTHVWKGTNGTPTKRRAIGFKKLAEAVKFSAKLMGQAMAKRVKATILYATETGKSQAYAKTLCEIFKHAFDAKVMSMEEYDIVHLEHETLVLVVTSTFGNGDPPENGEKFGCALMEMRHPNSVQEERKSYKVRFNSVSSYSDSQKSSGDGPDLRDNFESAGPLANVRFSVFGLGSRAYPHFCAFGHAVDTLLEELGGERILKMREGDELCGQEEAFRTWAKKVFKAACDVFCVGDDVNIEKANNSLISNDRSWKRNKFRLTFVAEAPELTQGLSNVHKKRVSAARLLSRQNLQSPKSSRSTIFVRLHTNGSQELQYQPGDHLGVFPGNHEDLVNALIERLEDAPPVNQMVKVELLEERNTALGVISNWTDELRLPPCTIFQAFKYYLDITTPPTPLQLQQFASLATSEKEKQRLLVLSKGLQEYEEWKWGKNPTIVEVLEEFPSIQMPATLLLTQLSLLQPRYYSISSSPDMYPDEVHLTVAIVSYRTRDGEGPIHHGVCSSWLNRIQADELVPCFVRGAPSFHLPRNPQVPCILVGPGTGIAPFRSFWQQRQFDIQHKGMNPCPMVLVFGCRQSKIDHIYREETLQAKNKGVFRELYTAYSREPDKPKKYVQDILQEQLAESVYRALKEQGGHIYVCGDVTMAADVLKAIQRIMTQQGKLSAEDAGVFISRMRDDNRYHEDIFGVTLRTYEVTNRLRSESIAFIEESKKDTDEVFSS

Take `C[C@@H]1CC(N)=N[C@@H]2CCC[C@H]12` (stereo in doubt; 10) [listing 1 of 2 here]: in [1], the Selectivity amounted to 31.
As for `N=C1CCCCN1`, the IC50 – broadly, the concentration needed to halve the response being measured – against Nitric oxide synthase 3 is 630 nM; in test [2] it was 300 nM.
Take `C[C@@H]1CC(N)=N[C@H]2CCCC[C@@H]12`: the Selectivity in test [1] was determined as 52. Moreover, the IC50 against Nitric oxide synthase 3 was 2000 nM; in test [2], 38 nM; at Nitric oxide synthase 1 it was 190 nM.
In the case of `C[C@H]1CC(N)=N[C@H]2CCCC[C@H]21`, the IC50 against Nitric oxide synthase 3 is above 5000 nM; in [2], above 5000 nM; on Nitric oxide synthase 1, 610 nM.
Consider `C[C@@H]1CC(N)=N[C@@H]2CCC[C@H]12` (stereo in doubt; 10a) [listing 1 of 2 here], for which the Selectivity in test [1] amounted to 40.
`C[C@@H]1CC(N)=N[C@@H]2CCCC[C@H]12`: the inhibition in vivo – broadly, the drop in the measured response relative to a control, in per cent – at 10 mg/kg with Rattus norvegicus [3] amounted to 57%; in the test with Rattus norvegicus [4], 74%; in the test with Rattus norvegicus [5] it was 42%; with Rattus norvegicus [7] it was 69%. For the same compound, the 50% effect level with Rattus norvegicus [6] (ED50) was put at a dose of 0.19 mg/kg. In addition, the Selectivity in [1] is 37. In addition, the IC50 against Nitric oxide synthase 3 came out at 830 nM; in test [2] it was 22 nM; on Nitric oxide synthase 1, 53 nM.
For the compound `C[C@@H]1CC(N)=N[C@@H]2CCCCC[C@H]12`, the Selectivity in test [1] is 5.2. Also, the figures for the 50% inhibitory concentration (IC50) (on Nitric oxide synthase 3; in test [2]; against Nitric oxide synthase 1) were 4500 nM, 860 nM and 1300 nM, respectively.
In the case of `C[C@H]1CC(N)=N[C@H]2CCC[C@H]21`, the Selectivity in test [1] was 6.5. Further, the IC50 against Nitric oxide synthase 3 was 870 nM; in test [2], 133 nM; on Nitric oxide synthase 1, 36 nM.
Consider `CC1CCN=C(N)C1` (configuration not stated), for which the ED50 (in general, the midpoint of the dose-response relation) with Rattus norvegicus [6] was determined as 0.5 mg/kg. In addition, the 50% inhibitory concentration (IC50) in [2] worked out at 37 nM.
For the compound `C[C@@H]1CC(N)=N[C@@H]2CCC[C@H]12` (stereo in doubt; 10a) [listing 2 of 2 here], the inhibition in vivo at 10 mg/kg in the test with Rattus norvegicus [3] is 95%; with Rattus norvegicus [4], 52%; in the test with Rattus norvegicus [5] it was 39%; in the test on Rattus norvegicus [7], 80%. For the same compound, in the test on Rattus norvegicus [6], it took a dose of 0.25 mg/kg to reach the 50% effect level (ED50). Besides, the values for the IC50 (against Nitric oxide synthase 3; in [2]; at Nitric oxide synthase 1) were 360 nM, 9 nM and 21 nM, respectively.
`NC1=N[C@H]2CCCC[C@H]2CC1`: the Selectivity in test [1] was found to be 67. Moreover, the IC50 turned out to be 12500 nM at Nitric oxide synthase 3, 186 nM in test [2] and 246 nM against Nitric oxide synthase 1.
On to `NC1=Nc2ccccc2CC1`, for which, in test [1], the Selectivity came out at 6.1. Further, the IC50 was found to be 85000 nM on Nitric oxide synthase 3, 14000 nM in test [2] and 4900 nM against Nitric oxide synthase 1.
In the case of `C[C@@H]1CC(N)=N[C@@H]2CCC[C@H]12` (stereo in doubt; 10) [listing 2 of 2 here], the 50% inhibitory concentration (IC50) against Nitric oxide synthase 3 turned out to be 470 nM; in [2], 15 nM; against Nitric oxide synthase 1 it was 31 nM.
On to `NC1=N[C@H]2CCCC[C@@H]2CC1`, for which the values for the concentration for half-maximal inhibition (IC50) (at Nitric oxide synthase 3; in test [2]; against Nitric oxide synthase 1) were 5500 nM, 528 nM and 530 nM, respectively.
